In ChEMBL document CHEMBL1131467, “Identification and initial structure-activity relationships of a novel class of nonpeptide inhibitors of blood coagulation factor Xa” (J Med Chem, 1998):

Assays:
Prothrombin = Prothrombin (Homo sapiens, UniProt P00734); assay: Inhibitory activity against human Thrombin
Method in brief: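 Human thrombin at 1 nM final, in Tris 0.05 M, NaCl 0.15 M, 0.1% PEG-8000, pH 7.5, room temperature. Enzyme and compound preincubated 30 min; reaction started with Pefachrome TH (50 μM final). Absorbance at 405 nm followed for 5 min. IC50 is the level that halves control initial velocity; apparent Ki by Cheng-Prusoff, assuming competitive inhibition.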

Coagulation factor X = Coagulation factor X (Homo sapiens, UniProt P00742); assay: Inhibitory activity against human Coagulation factor X
Chain of Coagulation factor X (P00742 41-179 limits assumed): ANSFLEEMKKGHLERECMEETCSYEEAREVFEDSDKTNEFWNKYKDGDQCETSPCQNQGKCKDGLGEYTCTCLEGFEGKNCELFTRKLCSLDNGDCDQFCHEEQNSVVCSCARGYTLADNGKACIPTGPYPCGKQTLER
Chain of Coagulation factor X (P00742 235-488 limits assumed): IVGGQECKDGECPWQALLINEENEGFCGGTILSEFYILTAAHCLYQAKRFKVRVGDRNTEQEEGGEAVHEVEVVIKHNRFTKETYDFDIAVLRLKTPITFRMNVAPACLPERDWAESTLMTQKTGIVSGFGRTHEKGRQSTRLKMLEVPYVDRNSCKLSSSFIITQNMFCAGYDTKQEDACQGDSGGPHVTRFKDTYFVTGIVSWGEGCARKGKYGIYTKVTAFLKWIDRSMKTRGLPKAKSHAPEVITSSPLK
Method in brief: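 Human factor Xa at 1 nM final, in 0.05 M Tris, 0.15 M NaCl, 0.1% PEG-8000, pH 7.5, room temperature. Compound preincubated with enzyme 30 min, then Spectrozyme FXa added (200 μM final). Run in triplicate. IC50 taken from initial velocities; Ki by Cheng-Prusoff, assuming competitive inhibition.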

[1] = molecular target: Cationic trypsin (Bos taurus); assay: Inhibitory activity against bovine trypsin

## COC(=O)C(Cc1cccc(C(=N)N)c1)C(/C=C/c1ccccc1)NC(=O)c1ccc(-c2ccc(OC)cc2OC)cc1 (stereo unspecified)
Prothrombin
  IC50: 3500 nM
Coagulation factor X
  IC50: 90 nM
[1]
  IC50: 2900 nM

## COC(=O)C(Cc1cccc(C(=N)N)c1)C(/C=C/c1ccccc1)NC(=O)c1ccccc1C (stereo unspecified)
Coagulation factor X
  IC50: 1200 nM

## COC(=O)C(Cc1cccc(C(=N)N)c1)C(/C=C/c1ccccc1)NC(=O)c1ccc2ccccc2c1 (stereo unspecified)
Coagulation factor X
  IC50: 160 nM

## CC(=O)OCC(Cc1cccc(C(=N)N)c1)C(/C=C/c1ccccc1)NC(=O)c1ccc(-c2ccccc2)cc1 (stereo unspecified)
Prothrombin
  IC50: 3800 nM
Coagulation factor X
  IC50: 360 nM

## COC(=O)C(Cc1cccc(C(=N)N)c1)C(/C=C/c1ccccc1)NC(=O)c1ccc(-c2ccccc2OC)cc1 (stereo unspecified)
Prothrombin
  IC50: 3300 nM
Coagulation factor X
  IC50: 50 nM
[1]
  IC50: 1800 nM

## COC(=O)C(Cc1cccc(C(=N)N)c1)C(/C=C/c1ccccc1)NC(=O)c1ccc(-c2ccccc2C)cc1 (stereo unspecified)
Prothrombin
  IC50: 9000 nM
Coagulation factor X
  IC50: 90 nM
[1]
  IC50: 3100 nM

## COC(=O)C(Cc1cccc(C(=N)N)c1)C(/C=C/c1ccccc1)NC(=O)C1CCC(C2CCCCC2)CC1 (stereo unspecified)
Coagulation factor X
  IC50: 1120 nM

## COC(=O)C(Cc1cccc(C(=N)N)c1)C(/C=C/c1ccccc1)NS(=O)(=O)c1ccc(-c2ccccc2)cc1 (stereo unspecified)
Coagulation factor X
  IC50: 1970 nM

## COC(=O)C(Cc1cccc(C(=N)N)c1)C(/C=C/c1ccccc1)NC(=O)c1ccc(-c2ccccc2)cc1 (stereo unspecified)
Prothrombin
  IC50: 18000 nM
Coagulation factor X
  IC50: 110 nM

## COC(=O)[C@H](Cc1cccc(C(=N)N)c1)[C@@H](/C=C/c1ccccc1)NC(=O)c1ccccc1
Coagulation factor X
  IC50: 700 nM

## COC(=O)C(Cc1cccc(C(=N)N)c1)C(/C=C/c1ccccc1)NC(=O)c1ccc(C2CCCCC2)cc1 (stereo unspecified)
Coagulation factor X
  IC50: 580 nM

## CCc1ccccc1-c1ccc(C(=O)NC(/C=C/c2ccccc2)C(Cc2cccc(C(=N)N)c2)C(=O)OC)cc1 (stereo unspecified)
Prothrombin
  IC50: 5300 nM
Coagulation factor X
  IC50: 380 nM

## COC(=O)C(Cc1cccc(C(=N)N)c1)C(/C=C/c1ccccc1)NC(=O)c1ccc(Cc2ccccc2)cc1 (stereo unspecified)
Coagulation factor X
  IC50: 460 nM

## COC(=O)C(Cc1cccc(C(=N)N)c1)C(/C=C/c1ccccc1)NC(=O)c1ccc(-c2cccc(OC)c2)cc1 (stereo unspecified)
Prothrombin
  IC50: 2400 nM
Coagulation factor X
  IC50: 110 nM
[1]
  IC50: 2200 nM

## CCOc1cccc(-c2ccc(C(=O)NC(/C=C/c3ccccc3)C(Cc3cccc(C(=N)N)c3)C(=O)OC)cc2)c1 (stereo unspecified)
Prothrombin
  IC50: 4300 nM
Coagulation factor X
  IC50: 180 nM
[1]
  IC50: 3600 nM

## N=C(N)c1cccc(CC(C(=O)O)C(/C=C/c2ccccc2)NC(=O)c2ccc(-c3ccccc3)cc2)c1 (stereo unspecified)
Prothrombin
  IC50: 7700 nM
Coagulation factor X
  IC50: 2700 nM

## COC(=O)C(Cc1cccc(C(=N)N)c1)C(/C=C/c1ccccc1)NC(=O)c1ccc(Oc2ccccc2)cc1 (stereo unspecified)
Coagulation factor X
  IC50: 1220 nM

## CCOc1ccc(-c2ccc(C(=O)NC(/C=C/c3ccccc3)C(Cc3cccc(C(=N)N)c3)C(=O)OC)cc2)cc1 (stereo unspecified)
Prothrombin
  IC50: 2000 nM
Coagulation factor X
  IC50: 360 nM
[1]
  IC50: 2800 nM

## COC(=O)[C@@H](Cc1cccc(C(=N)N)c1)[C@@H](/C=C/c1ccccc1)NC(=O)c1ccccc1
Coagulation factor X
  IC50: 2000 nM

## CN(C)C(=O)C(Cc1cccc(C(=N)N)c1)C(/C=C/c1ccccc1)NC(=O)c1ccc(-c2ccccc2)cc1 (stereo unspecified)
Coagulation factor X
  IC50: 4400 nM

## COC(=O)C(Cc1cccc(C(=N)N)c1)C(/C=C/c1ccccc1)NC(=O)c1ccc(C)cc1 (stereo unspecified)
Coagulation factor X
  IC50: 600 nM

## CCc1ccc(-c2ccc(C(=O)NC(/C=C/c3ccccc3)C(Cc3cccc(C(=N)N)c3)C(=O)OC)cc2)cc1 (stereo unspecified)
Coagulation factor X
  IC50: 890 nM

## CCOc1ccccc1-c1ccc(C(=O)NC(/C=C/c2ccccc2)C(Cc2cccc(C(=N)N)c2)C(=O)OC)cc1 (stereo unspecified)
Prothrombin
  IC50: 3800 nM
Coagulation factor X
  IC50: 60 nM
[1]
  IC50: 1800 nM

## COC(=O)C(Cc1cccc(C(=N)N)c1)C(/C=C/c1ccccc1)NC(=O)c1ccc(-c2ccc(OC)c(OC)c2)cc1 (stereo unspecified)
Prothrombin
  IC50: 4700 nM
Coagulation factor X
  IC50: 30 nM

## COC(=O)C(Cc1cccc(C(=N)N)c1)C(/C=C/c1ccccc1)NC(=O)c1ccc(-c2cccc(C)c2)cc1 (stereo unspecified)
Prothrombin
  IC50: 7200 nM
Coagulation factor X
  IC50: 120 nM

## CCc1cccc(-c2ccc(C(=O)NC(/C=C/c3ccccc3)C(Cc3cccc(C(=N)N)c3)C(=O)OC)cc2)c1 (stereo unspecified)
Prothrombin
  IC50: 1700 nM
Coagulation factor X
  IC50: 390 nM
[1]
  IC50: 2600 nM

## COC(=O)C(Cc1cccc(C(=N)N)c1)C(/C=C/c1ccccc1)NC(=O)c1ccc(-c2ccc(OC)cc2)cc1 (stereo unspecified)
Prothrombin
  IC50: 2700 nM
Coagulation factor X
  IC50: 80 nM
[1]
  IC50: 2900 nM

## N=C(N)c1cccc(CCC(/C=C/c2ccccc2)NC(=O)c2ccc(-c3ccccc3)cc2)c1 (stereo unspecified)
Prothrombin
  IC50: 31000 nM
Coagulation factor X
  IC50: 950 nM

## COC(=O)C(Cc1cccc(C(=N)N)c1)C(/C=C/c1ccccc1)NC(=O)c1cccc(C)c1 (stereo unspecified)
Coagulation factor X
  IC50: 1100 nM

## COC(=O)C(Cc1cccc(C(=N)N)c1)C(/C=C/c1ccccc1)NC(=O)c1ccccc1 (stereo unspecified)
Coagulation factor X
  IC50: 700 nM

## COC(=O)C(Cc1cccc(C(=N)N)c1)C(/C=C/c1ccccc1)NC(=O)c1cccc2ccccc12 (stereo unspecified)
Coagulation factor X
  IC50: 790 nM

## COC(=O)C(Cc1cccc(C(=N)N)c1)C(/C=C/c1ccccc1)NC(=O)c1ccc(-c2ccc(C)cc2)cc1 (stereo unspecified)
Prothrombin
  IC50: 4800 nM
Coagulation factor X
  IC50: 240 nM
[1]
  IC50: 2800 nM

## COCC(Cc1cccc(C(=N)N)c1)C(/C=C/c1ccccc1)NC(=O)c1ccc(-c2ccccc2)cc1 (stereo unspecified)
Prothrombin
  IC50: 8700 nM
Coagulation factor X
  IC50: 540 nM
[1]
  IC50: 10000 nM

## N=C(N)c1cccc(CC(CO)C(/C=C/c2ccccc2)NC(=O)c2ccc(-c3ccccc3)cc2)c1 (stereo unspecified)
Coagulation factor X
  IC50: 650 nM

## COC(=O)[C@H](Cc1cccc(C(=N)N)c1)[C@@H](CCc1ccccc1)NC(=O)c1ccc(-c2ccccc2)cc1
Coagulation factor X
  IC50: 60 nM

## COC(=O)C(Cc1cccc(C(=N)N)c1)C(CCc1ccccc1)NC(=O)c1ccc(-c2ccccc2)cc1 (stereo in doubt; 8a)
Coagulation factor X
  IC50: 60 nM

## COC(=O)C(Cc1cccc(C(=N)N)c1)C(CCc1ccccc1)NC(=O)c1ccc(-c2ccccc2)cc1 (stereo in doubt; 8b)
Coagulation factor X
  IC50: 310 nM
